A short description of series [1]: Protein binding in mouse plasma. The class given is ADME, cell-free. The settings on record: read-out: PPB (converted).
Series [2] in a line: Kinetic aqueous solubility of the compound in pH 7.4 solution. The settings on record: aqueous pH 7.4 solution, read-out: Kinetic_solubility. The class given is physicochemical.
A short description of series [3]: Plasma concentration in mouse at 30 mg/kg, po. The class given is ADME, organism-based. The settings on record: in vivo. The method in brief: (§1)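 Mice dosed orally at 30 mg/kg; plasma, brain and unbound plasma concentrations measured.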
Series [4] can be described thus: Intrinsic clearance in human liver microsomes at 2.5 uM. The class given is ADME, Microsome. An outline of the steps:
(§2)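 Liver microsomes (0.5 mg/mL) of human, Wistar rat or NMRI mouse; compound 2.5 μM initial, incubated for various times. Intrinsic clearance (mL/min·g liver) taken as rate of compound consumption under first-order conditions, Clint = Vmax/KM or V/S when S ≪ KM.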

The nature of series [5]: Lipophilicity, log D of the compound at pH 7.4. The class given is physicochemical. Particulars: buffer.
Series [6] in a line: Protein binding in rat plasma. The settings on record: read-out: PPB (converted). The class given is ADME, cell-free.
For the next series, the target named is Cytochrome P450 2C9 (Homo sapiens, UniProt P11712). Nature of the series: Inhibition of CYP2C9 (unknown origin). The class given is ADME.
Chain of Cytochrome P450 2C9 (P11712 whole entry): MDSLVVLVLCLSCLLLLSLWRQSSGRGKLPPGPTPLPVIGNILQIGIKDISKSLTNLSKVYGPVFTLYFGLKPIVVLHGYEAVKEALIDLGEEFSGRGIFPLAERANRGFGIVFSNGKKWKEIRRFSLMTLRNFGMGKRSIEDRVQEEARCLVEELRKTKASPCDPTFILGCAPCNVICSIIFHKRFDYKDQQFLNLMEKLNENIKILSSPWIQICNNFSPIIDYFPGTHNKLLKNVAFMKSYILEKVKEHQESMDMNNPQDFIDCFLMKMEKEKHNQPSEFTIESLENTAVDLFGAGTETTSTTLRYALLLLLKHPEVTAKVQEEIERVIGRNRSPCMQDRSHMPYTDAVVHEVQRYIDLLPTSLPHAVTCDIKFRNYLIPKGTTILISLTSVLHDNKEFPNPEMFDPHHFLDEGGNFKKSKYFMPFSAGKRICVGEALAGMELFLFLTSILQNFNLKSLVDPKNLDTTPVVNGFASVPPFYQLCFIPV
The test system of series [7] is Mus musculus. Nature of the series: Inhibition of DOI-induced head twitches in ip dosed ddY mouse pretreated for 20 mins followed by DOI addition measured after 8 mins. The class given is functional. The method in brief:
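Male ddY mice, 6 weeks old, dosed i.p. 20 min before DOI 0.75 mg/kg s.c.; head twitches counted in transparent cylinder from 10 to 18 min after DOI.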

In a further series the target is T1, Cytochrome P450 1A2 (Homo sapiens, UniProt P05177).
T1 sequence (P05177 whole entry): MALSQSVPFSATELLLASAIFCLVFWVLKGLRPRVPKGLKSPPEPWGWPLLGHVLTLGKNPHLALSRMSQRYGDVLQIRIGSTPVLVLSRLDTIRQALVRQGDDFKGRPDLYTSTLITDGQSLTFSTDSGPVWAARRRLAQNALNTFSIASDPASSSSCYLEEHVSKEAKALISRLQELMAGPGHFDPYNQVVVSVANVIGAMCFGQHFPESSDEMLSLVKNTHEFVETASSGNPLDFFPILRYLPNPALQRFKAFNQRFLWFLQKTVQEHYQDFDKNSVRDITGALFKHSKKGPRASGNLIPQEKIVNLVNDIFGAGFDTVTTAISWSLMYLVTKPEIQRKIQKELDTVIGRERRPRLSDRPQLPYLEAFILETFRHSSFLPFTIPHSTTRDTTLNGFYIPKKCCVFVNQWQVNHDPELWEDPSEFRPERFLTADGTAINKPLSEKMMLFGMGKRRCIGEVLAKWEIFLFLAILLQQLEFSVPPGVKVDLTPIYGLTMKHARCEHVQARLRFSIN
Put plainly: Inhibition of CYP1A2 (unknown origin). The class given is ADME.

Series [8] concerns Mus musculus. Put plainly: Antipsychotic activity in ip dosed ddY mouse assessed as inhibition of PCP-induced hyperlocomotion pretreated followed by PCP addition measured after 60 mins by passive infrared sensor method. The class given is functional. An outline of the steps: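 Male ddY mice, 6 weeks old, acclimated 60 min in test cage, dosed i.p., then immediately PCP 2.5 mg/kg s.c.; locomotor activity recorded 60 min by passive infrared sensor system; ED50 reported.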

The target in series [9] is T2, Nuclear receptor subfamily 1 group I member 2 (Homo sapiens, UniProt O75469).
T2 sequence (O75469 whole entry): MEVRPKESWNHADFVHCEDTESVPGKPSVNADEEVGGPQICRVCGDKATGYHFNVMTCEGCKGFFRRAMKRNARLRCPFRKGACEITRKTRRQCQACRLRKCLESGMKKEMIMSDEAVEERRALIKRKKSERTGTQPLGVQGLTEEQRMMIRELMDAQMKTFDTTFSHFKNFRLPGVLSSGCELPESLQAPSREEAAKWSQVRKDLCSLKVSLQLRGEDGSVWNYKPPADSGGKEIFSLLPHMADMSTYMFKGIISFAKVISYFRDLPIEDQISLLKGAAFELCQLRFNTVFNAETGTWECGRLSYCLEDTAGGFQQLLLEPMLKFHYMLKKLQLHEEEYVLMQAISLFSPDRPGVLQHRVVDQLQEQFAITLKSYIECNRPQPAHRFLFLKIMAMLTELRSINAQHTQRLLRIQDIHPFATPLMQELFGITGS
Nature of the series: Activation of PXR (unknown origin) assessed as CYP induction. The class given is ADME.

A further series deals with Cytochrome P450 2D6 (Homo sapiens, UniProt P10635). Put plainly: Inhibition of CYP2D6 (unknown origin). The class given is ADME.
Chain of Cytochrome P450 2D6 (P10635 whole entry): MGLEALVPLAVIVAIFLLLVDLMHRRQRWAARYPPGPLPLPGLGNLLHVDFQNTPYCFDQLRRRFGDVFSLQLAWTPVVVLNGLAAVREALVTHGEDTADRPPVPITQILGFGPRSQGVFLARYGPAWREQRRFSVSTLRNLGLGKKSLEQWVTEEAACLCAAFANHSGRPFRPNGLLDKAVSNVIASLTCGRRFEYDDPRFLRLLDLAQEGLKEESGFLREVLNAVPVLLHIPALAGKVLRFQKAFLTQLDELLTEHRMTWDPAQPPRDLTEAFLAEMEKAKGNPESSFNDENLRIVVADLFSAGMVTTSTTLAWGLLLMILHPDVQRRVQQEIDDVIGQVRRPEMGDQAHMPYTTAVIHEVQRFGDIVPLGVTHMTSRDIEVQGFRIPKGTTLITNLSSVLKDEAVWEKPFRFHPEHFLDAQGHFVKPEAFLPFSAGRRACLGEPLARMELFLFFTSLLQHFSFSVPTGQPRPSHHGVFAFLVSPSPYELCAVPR
Series [10] is described as follows: Drug uptake in mouse brain at 30 mg/kg, po. The class given is ADME, organism-based. Particulars: in vivo, read-out: Drug uptake. An outline of the steps: as §1
The target of a further series is Cytochrome P450 3A4 (Homo sapiens, UniProt P08684). Nature of the series: Inhibition of CYP3A4 (unknown origin). The class given is ADME.
Chain of Cytochrome P450 3A4 (P08684 whole entry): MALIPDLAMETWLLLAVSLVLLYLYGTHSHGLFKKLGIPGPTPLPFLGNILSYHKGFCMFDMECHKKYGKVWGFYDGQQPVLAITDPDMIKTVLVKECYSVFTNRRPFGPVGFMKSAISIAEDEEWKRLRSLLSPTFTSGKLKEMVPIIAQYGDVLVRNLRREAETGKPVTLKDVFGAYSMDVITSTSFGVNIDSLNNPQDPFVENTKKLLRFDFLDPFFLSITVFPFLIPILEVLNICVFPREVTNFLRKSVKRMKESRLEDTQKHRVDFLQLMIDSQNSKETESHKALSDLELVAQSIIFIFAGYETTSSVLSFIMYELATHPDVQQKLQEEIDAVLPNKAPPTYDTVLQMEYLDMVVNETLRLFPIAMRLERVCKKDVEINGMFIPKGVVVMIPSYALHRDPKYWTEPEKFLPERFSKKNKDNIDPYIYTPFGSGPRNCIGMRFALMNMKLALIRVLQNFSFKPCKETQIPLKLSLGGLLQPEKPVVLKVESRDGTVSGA
Series [11] in a line: Intrinsic clearance in NMRI mouse liver microsomes at 2.5 uM. The class given is ADME, Microsome. The method in brief: as §2
For orientation: Liver microsomes are a subcellular fraction often used to study metabolism.

Series [12] can be described thus: Intrinsic clearance in Wistar rat liver microsomes at 2.5 uM. The class given is ADME, Microsome. An outline of the steps: as §2
Series [13] deals with Metabotropic glutamate receptor 2 (Homo sapiens, UniProt Q14416). Nature of the series: Positive allosteric modulation of human mGluR2 expressed in human Chem1 cells assessed as increase in glutamate-induced intracellular calcium influx preincubated for 30 mins followed by glutamate addition by calcium-5 dye based fluorometric assay. The class given is functional, cell-based. An outline of the steps:
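Chem-1 cells stably expressing human mGlu2, 30000 cells/well, overnight at 37 °C. Loaded with Calcium 5 dye (30 min, 37 °C) in buffer with GPT/pyruvate, washed, then compound or vehicle 30 min at 37 °C. Glutamate at EC5-EC20 added after 20 s baseline; fluorescence 485/525 nm read 40 s. ΔF/F from multiple wells; sigmoid fits give EC50, three independent experiments. Final DMSO 1%.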
A general note: Calcium assays in cells follow changes in intracellular calcium, usually with a dye or a luminescent sensor.

The nature of series [14]: Unbound plasma concentration in mouse at 30 mg/kg, po. The class given is ADME, organism-based. The settings on record: in vivo. The method in brief: as §1
The species entered for the next series is Homo sapiens. Nature of the series: Binding affinity to sodium channel site 2 (unknown origin) at 10 uM relative to control.
Series [15] has as its target T3, Androgen receptor (Homo sapiens) (UniProt P10275).
T3 sequence (whole entry): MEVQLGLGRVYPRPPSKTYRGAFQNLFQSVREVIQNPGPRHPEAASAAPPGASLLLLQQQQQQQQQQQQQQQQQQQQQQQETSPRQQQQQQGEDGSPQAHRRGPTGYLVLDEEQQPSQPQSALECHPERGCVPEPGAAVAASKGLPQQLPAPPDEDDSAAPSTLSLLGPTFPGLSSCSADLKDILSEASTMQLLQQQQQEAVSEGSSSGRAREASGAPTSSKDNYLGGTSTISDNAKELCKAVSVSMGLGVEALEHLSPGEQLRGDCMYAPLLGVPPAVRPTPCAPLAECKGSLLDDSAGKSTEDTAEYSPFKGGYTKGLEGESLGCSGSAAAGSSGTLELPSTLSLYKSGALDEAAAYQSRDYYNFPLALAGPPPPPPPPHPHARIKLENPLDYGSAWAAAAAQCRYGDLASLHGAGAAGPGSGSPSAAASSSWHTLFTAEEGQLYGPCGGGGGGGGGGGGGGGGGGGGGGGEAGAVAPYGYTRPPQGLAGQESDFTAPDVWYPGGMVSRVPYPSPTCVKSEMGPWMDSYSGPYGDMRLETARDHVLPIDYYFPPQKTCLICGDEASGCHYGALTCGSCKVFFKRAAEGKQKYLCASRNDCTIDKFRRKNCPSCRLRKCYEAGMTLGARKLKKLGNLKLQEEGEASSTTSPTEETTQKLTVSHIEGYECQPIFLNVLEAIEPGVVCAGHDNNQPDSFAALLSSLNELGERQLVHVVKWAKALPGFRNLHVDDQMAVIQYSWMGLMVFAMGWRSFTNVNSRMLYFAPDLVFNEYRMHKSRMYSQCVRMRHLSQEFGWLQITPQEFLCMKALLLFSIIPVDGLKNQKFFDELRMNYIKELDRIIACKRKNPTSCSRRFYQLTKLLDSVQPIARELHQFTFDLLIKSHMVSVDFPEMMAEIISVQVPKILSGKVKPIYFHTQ
Put plainly: Binding affinity to AR (unknown origin) at 10 uM relative to control.

SMILES strings stand for the structures. Converted amounts (≈) assume the structure as drawn.

Chain of Metabotropic glutamate receptor 2 (Q14416 whole entry): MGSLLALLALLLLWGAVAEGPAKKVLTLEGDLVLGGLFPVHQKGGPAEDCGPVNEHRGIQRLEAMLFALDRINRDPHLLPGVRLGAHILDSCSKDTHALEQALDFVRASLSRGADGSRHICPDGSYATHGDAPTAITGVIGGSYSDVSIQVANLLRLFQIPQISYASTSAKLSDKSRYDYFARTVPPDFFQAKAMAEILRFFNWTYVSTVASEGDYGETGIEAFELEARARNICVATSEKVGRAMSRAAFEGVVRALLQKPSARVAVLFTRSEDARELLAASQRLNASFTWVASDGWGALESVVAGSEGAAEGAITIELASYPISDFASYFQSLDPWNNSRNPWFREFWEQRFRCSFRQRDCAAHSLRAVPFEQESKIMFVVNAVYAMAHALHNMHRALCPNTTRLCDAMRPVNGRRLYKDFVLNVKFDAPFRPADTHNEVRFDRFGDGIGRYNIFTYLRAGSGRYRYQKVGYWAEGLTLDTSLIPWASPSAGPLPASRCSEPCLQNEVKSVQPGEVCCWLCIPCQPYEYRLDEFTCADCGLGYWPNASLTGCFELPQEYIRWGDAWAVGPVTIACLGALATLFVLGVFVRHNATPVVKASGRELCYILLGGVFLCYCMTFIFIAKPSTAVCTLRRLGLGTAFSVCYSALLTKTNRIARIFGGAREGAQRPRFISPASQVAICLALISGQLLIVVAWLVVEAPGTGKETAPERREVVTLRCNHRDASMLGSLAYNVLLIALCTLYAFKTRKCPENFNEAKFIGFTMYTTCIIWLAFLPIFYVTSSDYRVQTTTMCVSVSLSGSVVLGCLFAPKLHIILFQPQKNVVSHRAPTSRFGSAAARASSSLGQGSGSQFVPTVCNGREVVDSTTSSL

Broadly, the logD is lipophilicity at a set pH, counting ionised and neutral species. High values mean a more lipophilic compound, low ones a more hydrophilic compound. In general, IC50 refers to the concentration at which inhibition is half-maximal. One may read the ED50 as the midpoint of the dose-response relation. As usually defined, the EC50 is the concentration that produces a half-maximal response. For the molecule `FC(F)(F)c1cccc2c1nnn2CC1CC1`, the figures for the fraction unbound in series [1] and in series [6] were 0.145 and 0.1, respectively. Further, the solubility kinetic in [2] came out at 409 µg/mL (≈ 1700 µM). Moreover, the concentration in series [3] turned out to be 12.1 µM; in series [10], 13.1 µM. Moreover, the Intrinsic clearance in series [4] was 0.3 mL/min/g; in series [11], 1.4 mL/min/g; in [12] it was 0.3 mL/min/g. Also, the log distribution coefficient (logD) in [5] was 3.08. Also, the IC50 at Cytochrome P450 2C9, against Cytochrome P450 1A2, on Cytochrome P450 2D6 and against Cytochrome P450 3A4 was over 10000 nM each time. Further, the ED50 in the series with Mus musculus [7] was 29.7 mg/kg; in the series with Mus musculus [8] it was 57.6 mg/kg. Besides, the MEC in [9] was 7 µM. Moreover, the concentration giving a half-maximal response (EC50) in series [13] is 148 nM. The “Cp(f)” value in [14] came out at 1.75 µM.

In the case of `Fc1cc(Cl)ccc1-c1ccc(Cn2nnc3ccccc32)cn1`, the fraction unbound in series [1] is 0.008; in series [6], 0.006. The solubility kinetic in series [2] amounted to 3 µg/mL (≈ 8.86 µM). Also, the concentration in [3] is 2 µM; in series [10], 1.4 µM. Besides, the Intrinsic clearance is 0.01 mL/min/g in series [4], 3.4 mL/min/g in [11] and 0.8 mL/min/g in series [12]. The Activity was 50% in the series listed under Homo sapiens and 77% in series [15]. In [5], the logD turned out to be 5.48. Moreover, the IC50 against Cytochrome P450 2C9 was 6600 nM; on Cytochrome P450 1A2, over 10000 nM; against Cytochrome P450 2D6, over 10000 nM; against Cytochrome P450 3A4, over 10000 nM. In the series on Mus musculus [8], the ED50 is over 100 mg/kg. For the same molecule, the MEC in series [9] is 7.7 µM. Further, in series [13], the 50% effective concentration (EC50) was 50 nM. Further, the “Cp(f)” value in series [14] worked out at 0.015 µM.

For the molecule `Fc1cc(Cl)ccc1-c1ccc(Cn2nnc3c(Br)cccc32)cn1`, the concentration in series [3] amounted to 20 µM; in series [10], 7.1 µM. Besides, the Intrinsic clearance came out at 0.1 mL/min/g in [4], 3.8 mL/min/g in [11] and 0.4 mL/min/g in series [12]. Moreover, in the series with Mus musculus [8], the ED50 was 47 mg/kg. Besides, the concentration for a half-maximal effect (EC50) in [13] was determined as 6 nM. In addition, in series [14], the “Cp(f)” value stood at 0.081 µM.

For the molecule `Brc1cccc2c1nnn2CC1CC1`, the Intrinsic clearance was found to be 1.3 mL/min/g in [4], 7.7 mL/min/g in series [11] and 0.6 mL/min/g in [12]. In series [13], the concentration for a half-maximal effect (EC50) came to 70 nM.

As for `Brc1ccc(Cn2nnc3c(Br)cccc32)nc1`, the values for the Intrinsic clearance in [4], in series [11] and in series [12] were 0.3 mL/min/g, 1.1 mL/min/g and 0.7 mL/min/g, respectively. Further, in series [13], the half-maximal effective concentration (EC50) was 180 nM.

Values taken from ChEMBL document CHEMBL4308828, “Fragment Based Optimization of Metabotropic Glutamate Receptor 2 (mGluR2) Positive Allosteric Modulators in the Absence of Structural Information” (J Med Chem, 2018).
